According to ChEMBL document CHEMBL3826928, “Incorporation of Phosphonate into Benzonaphthyridine Toll-like Receptor 7 Agonists for Adsorption to Aluminum Hydroxide” (J Med Chem, 2016):

Assays:
[1] = target: T1, Toll-like receptor 8 (Homo sapiens) (UniProt Q9NR97); assay: Agonist activity at human TLR8 expressed in HEK293 cells up to 30 uM incubated for 6 hrs by luciferase reporter gene assay relative to resiquimod; type: cell-based
T1 sequence (whole entry): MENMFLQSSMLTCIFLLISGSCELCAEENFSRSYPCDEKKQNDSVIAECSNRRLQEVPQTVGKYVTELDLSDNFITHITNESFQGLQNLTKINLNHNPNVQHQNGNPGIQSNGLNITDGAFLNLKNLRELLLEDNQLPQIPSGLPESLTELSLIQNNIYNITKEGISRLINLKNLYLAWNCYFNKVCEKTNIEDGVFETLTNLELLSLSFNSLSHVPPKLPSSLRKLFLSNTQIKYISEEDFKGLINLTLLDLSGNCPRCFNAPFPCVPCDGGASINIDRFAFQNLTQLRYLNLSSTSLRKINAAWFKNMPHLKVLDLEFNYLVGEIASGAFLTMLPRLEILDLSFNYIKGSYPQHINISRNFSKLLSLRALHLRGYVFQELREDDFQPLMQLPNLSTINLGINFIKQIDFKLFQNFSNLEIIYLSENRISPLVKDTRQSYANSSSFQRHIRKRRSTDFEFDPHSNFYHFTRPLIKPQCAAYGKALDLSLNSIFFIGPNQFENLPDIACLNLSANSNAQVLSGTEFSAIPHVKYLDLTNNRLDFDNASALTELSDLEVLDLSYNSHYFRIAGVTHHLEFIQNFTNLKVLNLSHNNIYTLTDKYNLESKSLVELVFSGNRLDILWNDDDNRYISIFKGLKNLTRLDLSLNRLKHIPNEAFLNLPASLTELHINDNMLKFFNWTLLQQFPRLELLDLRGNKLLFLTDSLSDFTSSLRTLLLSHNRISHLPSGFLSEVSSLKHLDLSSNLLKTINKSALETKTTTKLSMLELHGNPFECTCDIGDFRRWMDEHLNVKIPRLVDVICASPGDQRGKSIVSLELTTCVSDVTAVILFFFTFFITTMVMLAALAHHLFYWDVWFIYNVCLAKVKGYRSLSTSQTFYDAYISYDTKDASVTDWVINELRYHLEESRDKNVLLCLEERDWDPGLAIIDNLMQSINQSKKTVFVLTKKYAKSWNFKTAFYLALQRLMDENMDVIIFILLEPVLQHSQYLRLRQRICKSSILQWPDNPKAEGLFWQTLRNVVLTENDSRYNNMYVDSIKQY

Toll-like receptor 7 = target: T2, Toll-like receptor 7 (Homo sapiens, UniProt Q9NYK1); assay: Agonist activity at TLR7 in human PBMC assessed as induction of IL-6 secretion in supernatant after 18 hrs; details: read-out: EC50
T2 sequence (Q9NYK1 whole entry): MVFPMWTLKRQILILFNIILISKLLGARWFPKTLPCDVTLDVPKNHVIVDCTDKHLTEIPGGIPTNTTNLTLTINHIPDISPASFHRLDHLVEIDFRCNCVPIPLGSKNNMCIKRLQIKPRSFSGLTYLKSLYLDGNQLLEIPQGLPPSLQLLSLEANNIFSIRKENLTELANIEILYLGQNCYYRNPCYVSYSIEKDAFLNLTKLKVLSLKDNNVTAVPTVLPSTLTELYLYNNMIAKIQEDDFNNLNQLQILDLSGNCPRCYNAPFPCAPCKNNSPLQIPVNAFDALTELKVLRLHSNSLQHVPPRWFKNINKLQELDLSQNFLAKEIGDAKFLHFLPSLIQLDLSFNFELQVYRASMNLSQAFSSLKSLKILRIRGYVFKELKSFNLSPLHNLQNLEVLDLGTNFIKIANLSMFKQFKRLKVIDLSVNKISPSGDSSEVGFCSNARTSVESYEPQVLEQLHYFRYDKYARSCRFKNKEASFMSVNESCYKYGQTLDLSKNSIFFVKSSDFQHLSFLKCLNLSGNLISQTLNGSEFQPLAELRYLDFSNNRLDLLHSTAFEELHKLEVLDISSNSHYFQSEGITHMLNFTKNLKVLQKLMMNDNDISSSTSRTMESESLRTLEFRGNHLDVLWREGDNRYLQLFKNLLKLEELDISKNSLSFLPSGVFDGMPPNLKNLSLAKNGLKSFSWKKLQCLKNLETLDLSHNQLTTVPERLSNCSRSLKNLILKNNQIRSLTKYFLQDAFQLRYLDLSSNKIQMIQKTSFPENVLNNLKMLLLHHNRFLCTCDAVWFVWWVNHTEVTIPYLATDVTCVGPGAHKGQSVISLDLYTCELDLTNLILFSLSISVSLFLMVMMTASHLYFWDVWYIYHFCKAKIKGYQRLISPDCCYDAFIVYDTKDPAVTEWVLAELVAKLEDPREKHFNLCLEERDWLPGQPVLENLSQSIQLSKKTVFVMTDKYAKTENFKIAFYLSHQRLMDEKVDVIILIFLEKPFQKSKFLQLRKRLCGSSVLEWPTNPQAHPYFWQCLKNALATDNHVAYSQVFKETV
Procedure, shortened: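 Isolated human PBMCs washed in PBS, resuspended in RPMI1640 with 10% heat-inactivated FBS, pyruvate, HEPES, at 1 × 10⁶ cells/mL. Compounds as in-situ sodium salts from 10 mM aqueous stocks, 3-fold 10-point dilutions from 30 μM.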

[2] = Aqueous solubility of compound in pH 1.5 to 10 solution by potentiometric titration method; type: physicochemical; details: buffer
Procedure, shortened: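 About 2 mg solid titrated potentiometrically from pH 10 to pH 1.5 on Sirius T3 after pKa determination with MeOH cosolvent; intrinsic solubility calculated from pKa shift on precipitation (Noyes−Whitney), solubility−pH profile extrapolated by Henderson−Hasselbalch.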

[3] = Aqueous solubility of compound in pH 6.5 to 7.2 solution incubated for 24 hrs by saturated shake flask method; type: physicochemical; details: buffer, pH 6.5, 24 h
Serum [4] = assay: Drug level in Balb/c mouse serum at 100 ug, im measured up to 24 hrs post dose using alum bound compound formulation; type: ADME, organism-based; details: in vivo
Procedure, shortened: (§1)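 Female BALB/c mice (6−8 weeks, 3 per group) given 100 μg intramuscularly, with or without alum, 50 μL in each hind leg. Serum from retro-orbital bleeds at time points; protein precipitation, reverse-phase LC and ESI+ MRM mass spectrometry. Injected muscle drug level measured at 24 h.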

Serum [5] = assay: Drug level in Balb/c mouse serum at 100 ug, im measured at 24 hrs post dose; type: ADME, organism-based; details: in vivo; procedure, shortened: as §1
Muscle tissue [6] = assay: Drug level in Balb/c mouse muscle at 100 ug, im measured at 24 hrs post dose using alum bound compound formulation; type: ADME, organism-based; details: in vivo; procedure, shortened: as §1
Muscle tissue [7] = assay: Drug level in Balb/c mouse muscle at 100 ug, im measured at 24 hrs post dose; type: ADME, organism-based; details: in vivo; procedure, shortened: as §1

| Compound | Activity [1] [%] | EC50 (Toll-like receptor 7) [nM] | solubility [2] | solubility [3] | Drug uptake (Serum [4]) | Drug uptake (Serum [5]) | Drug uptake (Muscle tissue [6]) | Drug uptake (Muscle tissue [7]) |
| --- | --- | --- | --- | --- | --- | --- | --- | --- |
| Cc1cc(OCCCC(F)(F)P(=O)(O)O)ccc1CCc1cnc2c(N)nc3cc(CCC(=O)O)ccc3c2c1 | < 5 | 360 | – | – | – | – | – | – |
| Cc1cc(OCCOCCOCCP(=O)(O)O)ccc1CCc1cnc2c(N)nc3cc(CCC(=O)O)ccc3c2c1 | < 5 | 490 | soluble | – | – | – | – | – |
| Cc1ccc2c(c1)nc(N)c1ncc(CCc3ccc(OCCCP(=O)(O)O)cc3C)cc12 | < 5 | 30000 | – | Insoluble | – | – | – | – |
| Cc1ccc2c(c1)nc(N)c1ncc(CCc3ccc(OCCOCCOCCC(F)(F)P(=O)(O)O)cc3C)cc12 | < 5 | 980 | soluble | – | Not Active | Active | Active | Not Active |
| Cc1cc(OCCOCCOCCC(F)(F)P(=O)(O)O)ccc1CCc1cnc2c(N)nc3cc(CCC(=O)O)ccc3c2c1 | < 5 | 2100 | – | – | – | – | – | – |
